V-ATPase pH = regulators of yeast V-ATPase proton pumping, primary screen, pHLuorin cytosolic pH fluorescence; response, % at 10 µM; hit rate 0.37% among 350,000; S. cerevisiae; in the data active means response mostly above about 7.3%, no sharp cut-off; inactive means mostly below about 5.4%; further: actives read high
ARFGAP1 inh = inhibitors of rat ARFGAP1 GAP activity, primary screen, biochemical, fluorescence polarization, GDP tracer. Arfgap1-stimulated ARF1 GTP hydrolysis, GDP FP detection. AID 651572, 2012. inhibition, % at 16.5 µM. ADP-ribosylation factor GTPase-activating protein 1 (Rattus norvegicus), Q62848. hit rate 0.26% among 360,000;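 active means inhibition above a per-plate limit, mean inhibition of low control wells plus 3 SD, cut at about 25% in these data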;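 further: 0% = DMSO wells with enzyme and 100% = wells lacking Arfgap1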
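Material: truncated rat Arfgap1 GAP domain; Incubation: compound-enzyme preincubation 20 min, reaction 120 min, detection 60 min, 25 °C; Read-out: percent inhibition of Arfgap1-stimulated GTP hydrolysis; Technique: FP, GDP Alexa 633 tracer displaced from anti-GDP antibody, 620/688 nm; Controls: No-Arfgap1 wells (100%) versus DMSO full-reaction wells (0%); Replication: single well per compound.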
ASAP1 inh = inhibitors of human ASAP1 ArfGAP activity, primary screen, biochemical, fluorescence polarization | Arf-GAP with SH3 domain, ANK repeat and PH domain-containing protein 1 (Homo sapiens), … | ASAP1-stimulated ARF1 GTP hydrolysis, GDP FP detection | inhibition, % at 16.5 µM | hit rate 0.19% among 360,000 | AID 624377, 2012; in the data active means inhibition above about 25%;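 further: 0% = vehicle with enzyme and substrate and 100% = no enzyme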
Target sequence (Q9ULH1 325-724 limits assumed): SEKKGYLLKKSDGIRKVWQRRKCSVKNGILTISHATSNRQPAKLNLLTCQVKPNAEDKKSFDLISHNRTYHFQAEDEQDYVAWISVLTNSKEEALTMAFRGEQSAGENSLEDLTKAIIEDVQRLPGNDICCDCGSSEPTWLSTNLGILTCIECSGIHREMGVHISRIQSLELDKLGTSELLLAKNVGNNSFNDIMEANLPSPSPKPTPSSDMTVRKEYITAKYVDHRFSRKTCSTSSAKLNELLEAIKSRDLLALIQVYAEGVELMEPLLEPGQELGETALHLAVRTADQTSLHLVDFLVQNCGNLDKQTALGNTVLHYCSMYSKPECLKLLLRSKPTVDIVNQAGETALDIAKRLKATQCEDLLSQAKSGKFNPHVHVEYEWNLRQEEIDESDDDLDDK
NRP1-CendR mod = modulators of CendR peptide binding to NRP-1, primary screen, biochemical, fluorescence polarization, uHTS. inhibition, % at 25 µM. FAM-RPARPAR peptide binding to NRP-1. hit rate 0.85% among 360,000;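 active means inhibition or corrected inhibition above about 18%, plus a signal ratio from 0.5 to 1.5, limit read from the data, passing the limit was not always enough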
Exocytosis inh = LAMP-1 surface exposure blockers, TALL-104 cells – cell-based, flow cytometry, MLPCN library, primary screen; TALL-104 LAMP-1 surface exposure; cells stimulated with thapsigargin and PMA; inhibition, % at 10 µM; hit rate 0.66% among 360,000; AID 651702, 2012;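 active means inhibition above about 55%, limit read from the data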
Granule exo CP1 = inhibitors of lytic granule exocytosis, confirmation, TALL-104 cells, flow cytometry, Cherry Pick01; shares compounds with Exocytosis inh; LAMP-1 externalization; stimulated with PMA plus thapsigargin; inhibition, % at 10 µM; hit rate 11% among 1,500; in the data active means inhibition above about 60%;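 further: 0% = stimulated vehicle wells and 100% = unstimulated wells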
* marks the source's active call; other numbers are inactive results; nt = no result shown. Compounds with a hit are over-represented: about 2.2% of the library has one in this group of screens.

SMILES | V-ATPase pH | ARFGAP1 inh | ASAP1 inh | NRP1-CendR mod | Exocytosis inh | Granule exo CP1
O=C(Cn1sc2ccccc2c1=O)Nc1ccc(F)cc1 | 0 | 1 | 10 | -1 | 64* | 104*
CCCOc1ccc(C(=O)CCN2CCN(C(=O)OCC)CC2)cc1 | -2 | -15 | -5 | -1 | 60* | -13
CC(C)(C)OC(=O)NCCCCCNC(=O)c1nc[nH]c1C(=O)N1CCN(c2ccccc2)CC1 | 3 | -1 | 6 | 22 | -8 | nt
COc1ccc(OC)c(NC(=O)C2CC(=O)N(c3ccccc3)C2)c1 (centres undefined) | 2 | 6 | 6 | 9 | -1 | nt
Nc1c(C(=O)NCc2ccc(F)cc2)c2nc3ccccc3nc2n1CCCN1CCOCC1 | 1 | 11 | 16 | -22 | 62* | 90*
COCCNC(=O)C1(C)CCCN(Cc2c(C)nn(-c3ccccc3)c2C)C1 (centres undefined) | nt | -8 | 6 | -4 | -2 | nt
COCCCn1c(SCc2ccccc2)nc2cc(OC)c(OC)cc2c1=N | 3 | 4 | -1 | -9 | 84* | -13
Cc1ccc(C(=O)OCC(=O)Nc2cccc(S(=O)(=O)N3CCCCC3)c2)s1 | -2 | 4 | -2 | 4 | 4 | nt
CCN1CCCC1CNC(=O)c1cc(N)ccc1OC (centres undefined) | 0 | 2 | -8 | -2 | 1 | nt
O=C(COc1ccccc1)Nc1cc(C(F)(F)F)ccc1N1CCCC1 | 1 | -15 | -2 | 20 | 74* | -13
COc1cc2c(cc1OC)CN(c1ccc([N+](=O)[O-])cc1C#N)CC2 | -3 | 7 | 2 | -1 | 77* | -3
COc1cccc(CNC(=O)[C@H]2CCCN2C(=O)C2CCCN2C(=O)c2ccc(OC)c(F)c2)c1 (some centres undefined) | nt | -5 | -2 | nt | nt | nt
C=CCOC(=O)Nc1nc(CCNC(=O)OC(C)(C)C)c(C(=O)OC)s1 | nt | -5 | -5 | -4 | -1 | nt
CCCCn1c(NCc2ccc3c(c2)OCO3)nc2ccccc21 | 3 | -2 | -12 | 11 | 67* | -3
COc1cc(CNCCN2CCOCC2)ccc1OCc1ccc(Cl)cc1 | 4 | -8 | 6 | 0 | 16 | nt
COc1ccc(C2CCCN2CC(O)COc2ccccc2C(C)C)cc1 (centres undefined) | -2 | -7 | -11 | -14 | 63* | -12
CN1/C(=C\C=C2/C(=O)Oc3ccccc3C2=O)C(C)(C)c2ccccc21 | nt | 1 | -4 | nt | nt | nt
O=C(CCc1ccc(O)c(O)c1)N/N=C/c1ccc2c(c1)OCO2 | -1 | 4 | 7 | 22 | -1 | nt
COc1ccccc1C(=O)Nc1ccccc1SC(=O)c1ccccc1OC | -3 | 7 | -3 | -6 | 91* | 33
Cc1ccccc1C(=O)N[C@@H](Cc1cccnc1)C(=O)N1CCC[C@H]1C(=O)NC1CCCC1 | nt | 14 | -2 | nt | nt | nt
O=[N+]([O-])c1cccc(-c2c(-c3ccccc3)ncc3ccc(F)cc23)c1 | -5 | 0 | 15 | 7 | 6 | nt
COCC(CN1CCN(C2=NS(=O)(=O)c3ccccc32)CC1)OC(=O)c1ccccc1 (centres undefined) | 2 | 1 | -7 | 9 | -12 | nt
O=C(c1ccc2c(c1)C(=O)NC2=O)c1ccc2c(c1)C(=O)NC2=O | nt | -1 | 1 | nt | nt | nt
Cc1cc(C)nc(/N=C(\N)Nc2cccc(OCc3ccccc3)c2)n1 | 0 | -4 | 1 | -2 | 85* | -10
CCCCS(=O)(=O)N1CCCc2nc(-c3ccccc3)ccc21 | nt | -12 | -5 | nt | nt | nt
COc1ccc(C(C)=O)cc1CN(c1ccccc1OC)S(=O)(=O)c1cccs1 | 2 | 7 | 7 | 12 | 92* | -6
Cc1nc(SCC(=O)NC2CC2)c2c(C)c(C)sc2n1 | 4 | 5 | 0 | 4 | 9 | nt
O=C1Nc2ccccc2C12Nc1ccccc1-c1nc3ccccc3n12 (centres undefined) | -2 | 8 | 12 | -2 | 56* | -3
CCN(CC)c1nc(C)nc2c1cnn2CCc1ccccc1 | -1 | 5 | 1 | -36 | 71* | -3
C=CCN(c1ccccc1)S(=O)(=O)c1cccc(C(=O)NCc2ccco2)c1 | 0 | 1 | -6 | 1 | -10 | nt
